Columns and labels:
Format in all cases: functional
[1] = test system: Felis catus; assay: Average food consumed at the dose of 0.016 mg/kg (po) using 10 cats per dose level at 30 min (control day/ test day); 25/104
[2] = test system: Felis catus; assay: Average food consumed at the dose of 0.25 mg/kg (po) using 10 cats per dose level at 60 min (control day/ test day); 26/127
Outline: (§1)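 Cats given test compound suspended in 1% methylcellulose, or 1% methylcellulose placebo, by gavage 30 min before a preweighed test meal. Food was offered in surplus for 3 h, and intake was found by reweighing at 30, 60 and 180 min. Ten cats per dose, each dosed no more than once weekly. Test-day intake was compared with the preceding control day by two-tailed paired t test (p < 0.05); values are mean ± SD.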

[3] = test system: Felis catus; assay: Average food consumed at the dose of 0.063 mg/kg (po) using 10 cats per dose level at 180 min (control day/ test day); 26/204
[4] = test system: Felis catus; assay: Average food consumed at the dose of 0.50 mg/kg (po) using 10 cats per dose level at 30 min (control day/ test day); 38/105; conditions: dose 0.5 mg/kg; outline: as §1
[5] = test system: Felis catus; assay: Average food consumed at the dose of 0.25 mg/kg (po) using 10 cats per dose level at 180 min (control day/ test day); 30/170
[6] = test system: Felis catus; assay: Average food consumed at the dose of 0.031 mg/kg (po) using 10 cats per dose level at 30 min (control day/ test day); 20/75
[7] = test system: Felis catus; assay: Average food consumed at the dose of 0.016 mg/kg (po) using 10 cats per dose level at 180 min (control day/ test day); 39/190
[8] = test system: Felis catus; assay: Average food consumed at the dose of 0.25 mg/kg (po) using 10 cats per dose level at 30 min (control day/ test day); 20/89
[9] = test system: Felis catus; assay: Average food consumed at the dose of 0.031 mg/kg (po) using 10 cats per dose level at 60 min (control day/ test day); 14/95
[10] = test system: Felis catus; assay: Average food consumed at the dose of 0.063 mg/kg (po) using 10 cats per dose level at 60 min (control day/ test day); 32/138
[11] = test system: Felis catus; assay: Average food consumed at the dose of 0.016 mg/kg (po) using 10 cats per dose level at 60 min (control day/ test day); 30/137
[12] = test system: Felis catus; assay: Average food consumed at the dose of 0.50 mg/kg (po) using 10 cats per dose level at 180 min (control day/ test day); 45/221; conditions: dose 0.5 mg/kg; outline: as §1
[13] = test system: Felis catus; assay: Average food consumed at the dose of 0.063 mg/kg (po) using 10 cats per dose level at 30 min (control day/ test day); 33/122
[14] = test system: Felis catus; assay: Average food consumed at the dose of 0.031 mg/kg (po) using 10 cats per dose level at 180 min (control day/ test day); 24/152
[15] = test system: Felis catus; assay: Average food consumed at the dose of 0.50 mg/kg (po) using 10 cats per dose level at 60 min (control day/ test day); 42/155; conditions: dose 0.5 mg/kg; outline: as §1
[16] = test system: Felis catus; assay: Average food consumed at the dose of 0.50 mg/kg (po) using 10 cats per dose level at 30 min (control day/ test day); 33/109; conditions: dose 0.5 mg/kg; outline: as §1
[17] = test system: Felis catus; assay: Average food consumed at the dose of 0.50 mg/kg (po) using 10 cats per dose level at 180 min (control day/ test day); 43/193; conditions: dose 0.5 mg/kg; outline: as §1
[18] = test system: Felis catus; assay: Average food consumed at the dose of 0.50 mg/kg (po) using 10 cats per dose level at 60 min (control day/ test day); 45/142; conditions: dose 0.5 mg/kg; outline: as §1
[19] = test system: Felis catus; assay: Average food consumed at the dose of 0.25 mg/kg (po) using 10 cats per dose level at 60 min (control day/ test day); 46/128; outline: as §1
[20] = test system: Felis catus; assay: Average food consumed at the dose of 0.50 mg/kg (po) using 10 cats per dose level at 30 min (control day/ test day); 24/93; conditions: dose 0.5 mg/kg; outline: as §1
[21] = test system: Felis catus; assay: Average food consumed at the dose of 0.50 mg/kg (po) using 10 cats per dose level at 180 min (control day/ test day); 35/194; conditions: dose 0.5 mg/kg; outline: as §1
[22] = test system: Felis catus; assay: Average food consumed at the dose of 0.50 mg/kg (po) using 10 cats per dose level at 60 min (control day/ test day); 23/129; conditions: dose 0.5 mg/kg; outline: as §1
[23] = test system: Felis catus; assay: Average food consumed at the dose of 0.25 mg/kg (po) using 10 cats per dose level at 30 min (control day/ test day); 37/98; outline: as §1
[24] = test system: Felis catus; assay: Average food consumed at the dose of 0.25 mg/kg (po) using 10 cats per dose level at 180 min (control day/ test day); 40/210
[25] = test system: Felis catus; assay: Average food consumed at the dose of 0.031 mg/kg (po) using 10 cats per dose level at 180 min (control day/ test day); 34/172
[26] = test system: Felis catus; assay: Average food consumed at the dose of 0.031 mg/kg (po) using 10 cats per dose level at 180 min (control day/ test day); 52/182
[27] = test system: Felis catus; assay: Average food consumed at the dose of 0.031 mg/kg (po) using 10 cats per dose level at 60 min (control day/ test day); 9/113
[28] = test system: Felis catus; assay: Average food consumed at the dose of 0.031 mg/kg (po) using 10 cats per dose level at 30 min (control day/ test day); 25/67
[29] = test system: Felis catus; assay: Average food consumed at the dose of 0.031 mg/kg (po) using 10 cats per dose level at 30 min (control day/ test day); 18/88
[30] = test system: Felis catus; assay: Average food consumed at the dose of 0.031 mg/kg (po) using 10 cats per dose level at 60 min (control day/ test day); 25/105

Compound `CN1CCC(=C2c3ccccc3CCc3ccc(C(=O)O)cc32)CC1.Cl` has an Average consumed [1] of 97 g, an Average consumed [2] of 102 g and an Average consumed [3] of 174 g. For the same compound, the Average consumed [4] was 84 g, the Average consumed [5] was 145 g and the Average consumed [6] was 53 g. It also gave an Average consumed [7] of 180 g, an Average consumed [8] of 68 g and an Average consumed [9] of 83 g. The Average consumed [10] was 118 g, the Average consumed [11] was 139 g and the Average consumed [12] was 134 g. The Average consumed [13] was 88 g, the Average consumed [14] was 126 g and the Average consumed [15] was 102 g.
`CN1CCC(=C2c3cc(C(=O)O)ccc3CCn3cccc32)CC1.Cl` showed an Average consumed [16] of 92 g, an Average consumed [17] of 173 g and an Average consumed [18] of 125 g.
`CN1CCC(=C2c3cc(C(=O)O)ccc3C=Cn3cccc32)CC1.Cl` was tested, and the Average consumed [19] was 112 g, the Average consumed [20] was 78 g and the Average consumed [21] was 170 g. For the same compound, the Average consumed [22] was 114 g, the Average consumed [23] was 73 g and the Average consumed [24] was 176 g. The Average consumed [25] was 145 g, the Average consumed [26] was 184 g and the Average consumed [27] was 98 g. The Average consumed [28] was 55 g, the Average consumed [29] was 65 g and the Average consumed [30] was 84 g.

Reference: ChEMBL document CHEMBL1122018, “Synthesis and orexigenic activity of some 1-methyl-4-piperidylidene-Substituted pyrrolo[2,1-g][3] benzazepine and dibenzocycloheptene derivatives” (1982)
